We go through four molecules from ChEMBL document CHEMBL1158044, “Bioactive depsides and anthocyanins from jaboticaba (Myrciaria cauliflora)” (J Nat Prod, 2006).

As usually defined, the IC50 is the concentration that gives 50% inhibition. The term inhibition denotes the percentage by which the read-out fell short of the control.

One series deals with SW480. Nature of the series: Cytotoxicity against human SW480 cells after 72 hrs. Type of series: functional, cell-based. As to conditions: SW480, 72 h. In short, it runs like this:
(§1)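 Colon cancer cells (10 000) seeded in DMEM with 10% FBS. After 24 h, treated with 1, 5, 10, 30, 50 and 70 µM compound for 72 h in DMEM with 1% FBS. Cells washed with PBS, trypsinized and counted on a Coulter Counter. IC50 derived. EGCG and Polyphenon E served as positive controls.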

Series [1] in a line: Cytotoxicity against human HCT 116 cells after 72 hrs. Type of series: functional, cell-based. As to conditions: HCT-116, 72 h. In short, it runs like this: as §1
The nature of series [2]: Inhibition of IL8 production in cigarette smoke extract treated human SAE cells at 100 uM. Type of series: functional. Further details: scale not given: the % may be the effect or the level left. The gist of the method:
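Primary human small airway epithelial cells, confluent, passages 4-8, kept in 5% CO2 at 37 °C. CSE made by drawing smoke of one unfiltered 2R1 reference cigarette through 25 mL DPBS, set to pH 7.4, filtered and diluted to 5% in growth medium. Compound (100 µM) added 30 min before 5% CSE. After 24 h, supernatant IL-8 read by ELISA. Two-sided Student's t-test, 5% level.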

A short description of series [3]: Inhibition of IL8 production in human SAE cells at 100 uM. Further details: Activity: scale not given: the % may be the effect or the level left. The series is classed as functional. In short, it runs like this:
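Confluent human small airway epithelial cells (passages 4-8, 5% CO2, 37 °C) given compound at 100 µM without smoke extract. IL-8 in supernatant measured by ELISA after 24 h. Significance by two-sided Student's t-test at the 5% level.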

Another series relates to HT-29. Nature of the series: Cytotoxicity against human HT-29 cells after 72 hrs. The series is classed as functional, cell-based. The note with it: HT-29, 72 h. In short, it runs like this: as §1
Series [4] can be described thus: Antiradical activity assessed as DPPH radical scavenging activity. Type of series: physicochemical. The gist of the method:
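DPPH radical scavenging done per an earlier method with 400 µM DPPH. Tested on extracts, fractions and pure compounds, with gallic acid as positive control. IC50 reported.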
In general terms: Loss of DPPH colour is used to gauge radical scavenging.

Each structure is given as a SMILES string.

Consider `OC[C@H]1O[C@@H](Oc2cc3c(O)cc(O)cc3[o+]c2-c2cc(O)c(O)c(O)c2)[C@H](O)[C@@H](O)[C@@H]1O`, for which the half-inhibitory concentration (IC50) is 20 µM with SW480 and 12 µM in series [1]. Moreover, the Activity in series [2] is 96%.

Regarding `OC[C@H]1O[C@@H](Oc2cc3c(O)cc(O)cc3[o+]c2-c2ccc(O)c(O)c2)[C@H](O)[C@@H](O)[C@@H]1O` [KUROMANIN], the 50% inhibitory concentration (IC50) (with SW480; in series [1]; in the series on HT-29) was 100 µM throughout. Also, the Activity in series [3] came to 65.3%; in series [2], 36.4%.

Turning to `COC(=O)Cc1c(O)cc(O)cc1OC(=O)c1ccc(O)c(O)c1` [JABOTICABIN], the results for the IC50 (in series [4]; in the series with HT-29) were 51.4 µM and 65 µM, respectively. In series [3] (Homo sapiens, SAE), the inhibition at 100 µM turned out to be 81.3%. The same molecule returned an Activity in series [2] of 47.3%.

For the molecule `O=C(O)Cc1c(O)cc(O)cc1OC(=O)c1ccc(O)c(O)c1`, the IC50 amounted to 61.8 µM in series [4] and 30 µM in series [1]. For the same molecule, the Activity was found to be 74.9% in series [3] and 70.3% in series [2].
